Measurements taken from ChEMBL document CHEMBL1148322, “Synthesis and quantitative structure-activity relationship of hydrazones of N-amino-N'-hydroxyguanidine as electron acceptors for xanthine oxidase” (J Med Chem, 2004).

The molecules below were run against Xanthine dehydrogenase/oxidase (Bos taurus, UniProt P80457) (assay: Electron acceptor activity on bovine milk xanthine oxidase using xanthine as reducing substrate). Details: cattle.
How it was run: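 Run anaerobically at 25 °C in a sealed cuvette with 25 mM Tris-HCl, 1 mM EDTA, pH 7.5. All solutions were argon-gassed for at least 10 min, and the reaction was started by injecting milk xanthine oxidase. Readings from anaerobic controls lacking the acceptor were subtracted. Uric acid formation was read as the increase in absorbance at 295 nm (ε 12.4 mmol⁻¹ cm⁻¹), expressed per min per unit enzyme, as the mean of three determinations.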

Xanthine dehydrogenase/oxidase, sequence (P80457 whole entry): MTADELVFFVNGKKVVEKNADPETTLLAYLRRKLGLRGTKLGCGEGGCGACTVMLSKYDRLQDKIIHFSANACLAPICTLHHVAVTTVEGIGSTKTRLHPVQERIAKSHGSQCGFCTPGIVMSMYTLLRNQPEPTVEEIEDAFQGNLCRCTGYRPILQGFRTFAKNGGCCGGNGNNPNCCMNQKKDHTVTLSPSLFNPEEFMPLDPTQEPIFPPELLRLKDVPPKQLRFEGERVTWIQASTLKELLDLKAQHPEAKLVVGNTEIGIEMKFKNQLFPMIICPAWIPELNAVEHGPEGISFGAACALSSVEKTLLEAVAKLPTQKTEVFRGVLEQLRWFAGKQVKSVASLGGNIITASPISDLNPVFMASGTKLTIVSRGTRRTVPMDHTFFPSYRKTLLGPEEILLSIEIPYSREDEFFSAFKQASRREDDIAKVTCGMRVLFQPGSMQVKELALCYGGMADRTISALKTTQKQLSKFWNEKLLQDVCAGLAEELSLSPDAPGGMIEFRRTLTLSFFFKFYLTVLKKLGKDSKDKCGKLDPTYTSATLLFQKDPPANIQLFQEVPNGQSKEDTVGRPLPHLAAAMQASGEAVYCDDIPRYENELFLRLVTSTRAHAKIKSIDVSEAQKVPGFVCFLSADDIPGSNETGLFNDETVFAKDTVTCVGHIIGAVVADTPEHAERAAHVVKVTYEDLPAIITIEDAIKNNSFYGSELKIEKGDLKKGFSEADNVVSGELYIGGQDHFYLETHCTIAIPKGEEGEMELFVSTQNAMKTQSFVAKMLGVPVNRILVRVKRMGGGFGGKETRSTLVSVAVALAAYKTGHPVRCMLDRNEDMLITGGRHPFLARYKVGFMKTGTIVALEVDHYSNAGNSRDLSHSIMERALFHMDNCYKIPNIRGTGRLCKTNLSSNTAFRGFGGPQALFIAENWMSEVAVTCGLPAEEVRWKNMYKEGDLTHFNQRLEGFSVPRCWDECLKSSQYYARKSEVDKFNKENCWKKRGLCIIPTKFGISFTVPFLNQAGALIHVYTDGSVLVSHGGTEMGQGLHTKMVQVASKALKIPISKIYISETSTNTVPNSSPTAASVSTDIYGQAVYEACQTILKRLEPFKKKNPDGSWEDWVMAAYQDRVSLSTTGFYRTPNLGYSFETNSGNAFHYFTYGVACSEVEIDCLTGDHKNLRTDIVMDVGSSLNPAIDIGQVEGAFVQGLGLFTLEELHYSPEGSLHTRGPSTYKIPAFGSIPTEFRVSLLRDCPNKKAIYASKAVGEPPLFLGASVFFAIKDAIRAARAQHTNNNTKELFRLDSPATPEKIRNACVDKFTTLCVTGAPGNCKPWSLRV

Point of comparison: `COc1cc(/C=N/NC(=N)NO)cc(OC)c1`, Acceptor activity 30.7. Against it:
- N=C(NO)N/N=C/c1ccccc1F — higher, 49.6
- COc1cccc(OC)c1/C=N/NC(=N)NO — lower, 13.2
- CCN(CC)c1ccc(/C=N/NC(=N)NO)cc1 — higher, 62.1
- N=C(NO)N/N=C/c1ccc(Br)cc1 — higher, 82.1
- N=C(NO)N/N=C/c1ccc(Cl)cc1 — higher, 57.9
- N=C(NO)N/N=C/c1cccc(Cl)c1 — higher, 45.4
- CN(C)c1ccc(/C=N/NC(=N)NO)cc1 — higher, 41
- N=C(NO)N/N=C/c1cccc2c1OCO2 — higher, 44.7
- COc1ccc(/C=N/NC(=N)NO)c(Cl)c1OC — higher, 155.6
- COc1ccc(OC)c(/C=N/N=C(\N)NO)c1 — higher, 42.3
- N=C(NO)N/N=C/c1ccccc1Br — higher, 72.9
- COc1cc(OC)c(/C=N/NC(=N)NO)cc1Br — lower, 16.3
- COc1cc(/C=N/NC(=N)NO)c(Br)c(OC)c1OC — higher, 119.5
- N=C(NO)N/N=C/c1ccc(O)cc1 — higher, 64.2
- COc1cc(OC)c(/C=N/N=C(\N)NO)c(OC)c1 — lower, 10.8
- COc1ccc(/C=N/N=C(\N)NO)c(OC)c1OC — higher, 81.5
- COc1cc(Br)cc(/C=N/NC(=N)NO)c1O — higher, 72.4
- N/C(=N\O)N/N=C/c1ccc(O)c(O)c1O — higher, 40.5
- COc1ccc(/C=N/NC(=N)NO)cc1 — higher, 50.9
- COc1cc(/C=N/N=C(\N)NO)cc(OC)c1OC — higher, 54.6
- COc1ccc(/C=N/NC(=N)NO)cc1O — higher, 68.9
- N/C(=N\O)N/N=C/c1ccccc1O — higher, 33.8
- COc1cccc(/C=N/NC(=N)NO)c1O — higher, 45.5
- COc1cc(O)c(/C=N/N=C(\N)NO)c(OC)c1 — higher, 101.7
- N=C(NO)N/N=C/c1cccc(O)c1O — higher, 43.7
- COc1cc(OC)c(OC)cc1/C=N/N=C(\N)NO — lower, 29.7
- N=C(NO)N/N=C/c1ccc(O)cc1O — higher, 72.9
- COc1ccc(/C=N/NC(=N)NO)cc1Br — higher, 35.6
- N/C(=N\O)N/N=C/c1cccc(F)c1 — higher, 56.2
- N=C(NO)N/N=C/c1ccc(F)cc1 — higher, 43.2
- N=C(NO)N/N=C/c1ccccc1Cl — higher, 90.2
- COc1ccccc1/C=N/N=C(\N)NO — higher, 59.7
- COc1cccc(/C=N/NC(=N)NO)c1 — higher, 55
- COc1cc([N+](=O)[O-])cc(/C=N/NC(=N)NO)c1OC — lower, 0.8
- COc1ccc(OC)c([N+](=O)[O-])c1/C=N/NC(=N)NO — higher, 47.3
- N=C(NO)N/N=C/c1c(Cl)cccc1[N+](=O)[O-] — higher, 44
- N=C(NO)N/N=C/c1ccccc1[N+](=O)[O-] — higher, 56.4
- N/C(=N\O)N/N=C/c1cccc([N+](=O)[O-])c1 — lower, 24.4
- N=C(NO)N/N=C/c1cc([N+](=O)[O-])ccc1O — lower, 25.8
- N=C(NO)N/N=C/c1ccc([N+](=O)[O-])cc1[N+](=O)[O-] — higher, 295.7
- N=C(NO)N/N=C/c1c([N+](=O)[O-])cccc1[N+](=O)[O-] — higher, 154.5
- N=C(NO)N/N=C/c1cc(O)ccc1[N+](=O)[O-] — higher, 31.5
- COc1cc([N+](=O)[O-])c(/C=N/NC(=N)NO)c(Cl)c1OC — higher, 48.8
- N=C(NO)N/N=C/c1c(Cl)ccc(Cl)c1[N+](=O)[O-] — higher, 68.3
- N=C(NO)N/N=C/c1c(Cl)ccc([N+](=O)[O-])c1[N+](=O)[O-] — higher, 216.3
- N=C(NO)N/N=C/c1ccc([N+](=O)[O-])cc1 — higher, 94.2
- N/C(=N\O)N/N=C/c1ccc(Cl)c([N+](=O)[O-])c1 — higher, 42.1
- N=C(NO)N/N=C/c1ccc(Br)c([N+](=O)[O-])c1 — higher, 35
- COc1ccc([N+](=O)[O-])c(/C=N/NC(=N)NO)c1OC — lower, 22
- COc1cc([N+](=O)[O-])c([N+](=O)[O-])c(/C=N/NC(=N)NO)c1OC — higher, 52.9
